Like-named read-outs stand apart in the source and are kept apart here.
Assays:
[1] = tested on: human prostate cancer PC-3 cells; settings: read-out: antiproliferative IC50, PC-3 cells; ref Bonnet et al., 2014; cited from earlier work
[2] = tested on: murine leukemia P-388 cells; settings: read-out: antiproliferative IC50, P-388 cells; ref Bonnet et al., 2014; cited from earlier work
[3] = tested on: human colon cancer HT-29 cells; settings: read-out: antiproliferative IC50, HT-29 cells; ref Bonnet et al., 2014; cited from earlier work
HDAC4 = HDAC4 (Homo sapiens, UniProt P56524); assay: HDAC enzyme activity assay, HDAC4; assay type: biochemical
HDAC4, sequence (P56524 655-1084 limits assumed): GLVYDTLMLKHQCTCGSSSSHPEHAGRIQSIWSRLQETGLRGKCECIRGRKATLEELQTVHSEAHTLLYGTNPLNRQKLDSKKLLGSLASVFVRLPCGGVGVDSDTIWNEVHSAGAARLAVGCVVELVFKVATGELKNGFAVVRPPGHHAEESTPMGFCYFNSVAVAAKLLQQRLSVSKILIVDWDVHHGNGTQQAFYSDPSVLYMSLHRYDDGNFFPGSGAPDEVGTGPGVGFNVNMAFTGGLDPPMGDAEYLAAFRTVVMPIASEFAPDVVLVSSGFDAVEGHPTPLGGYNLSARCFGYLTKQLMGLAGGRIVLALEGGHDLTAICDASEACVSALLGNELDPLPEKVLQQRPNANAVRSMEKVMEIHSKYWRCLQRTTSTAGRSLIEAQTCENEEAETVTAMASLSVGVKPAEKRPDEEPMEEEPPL
Method in brief: (§1)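 Enzymes were recombinant: HDAC8, and the codon-optimised human HDAC4 catalytic domain (pET14b). Serial inhibitor dilutions in 25 mM Tris-HCl, 75 mM KCl, 0.001% Pluronic F-127, pH 8.0 were pre-incubated with enzyme for 1 h at 30 °C. Reaction ran 60 min at 30 °C with 20 μM Boc-Lys(trifluoroacetyl)-AMC and was stopped with 1.7 μM SATFMK. Trypsin (0.4 mg/ml) released AMC; fluorescence read at Ex 350/Em 450 nm. Triplicate; IC50 from dose-response curves.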

K562 cells = assay: MTT cytotoxicity assay in K562 cells; assay type: cell-based; settings: read-out: K562- IC50
Method in brief: (§2)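 Cells were grown in suspension in RPMI 1640 with 10% FBS and penicillin/streptomycin/amphotericin B at 37 °C under 5% CO2. They were seeded at ~5×10^3 cells/well, kept overnight, then exposed to test compounds diluted in DMSO for 48 h. Cells were pelleted (300 g, 4 °C, 5 min) and washed twice in phosphate buffer. MTT (5 mg/ml stock) was added for 4 h at 37 °C, formazan dissolved in DMSO, and A570 read. Triplicate; IC50 given as mean±SD.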

HDAC1 = HDAC1 (Homo sapiens, UniProt Q13547); assay: HDAC enzyme activity assay, HDAC1; assay type: biochemical
HDAC1, sequence (Q13547 whole entry, species assumed): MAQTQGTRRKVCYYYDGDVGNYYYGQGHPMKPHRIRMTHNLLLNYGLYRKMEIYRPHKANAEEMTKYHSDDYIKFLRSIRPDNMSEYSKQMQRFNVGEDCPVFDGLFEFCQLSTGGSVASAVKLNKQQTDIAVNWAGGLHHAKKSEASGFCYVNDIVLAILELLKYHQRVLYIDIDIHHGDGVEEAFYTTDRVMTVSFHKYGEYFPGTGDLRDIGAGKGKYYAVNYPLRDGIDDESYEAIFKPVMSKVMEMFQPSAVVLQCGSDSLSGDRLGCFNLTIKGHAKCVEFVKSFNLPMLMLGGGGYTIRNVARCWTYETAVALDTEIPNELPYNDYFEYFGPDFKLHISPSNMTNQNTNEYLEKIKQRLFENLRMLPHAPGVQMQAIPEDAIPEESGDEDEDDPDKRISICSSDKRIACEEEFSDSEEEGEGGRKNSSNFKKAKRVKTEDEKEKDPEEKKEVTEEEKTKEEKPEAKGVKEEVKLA

HDAC8 = target: T1, HDAC8 (Homo sapiens, UniProt Q9BY41); assay: HDAC enzyme activity assay, HDAC8; assay type: biochemical; settings: for HDAC-8 relative enzyme activity: primary screening at 50 μM
T1 sequence (Q9BY41 1-377): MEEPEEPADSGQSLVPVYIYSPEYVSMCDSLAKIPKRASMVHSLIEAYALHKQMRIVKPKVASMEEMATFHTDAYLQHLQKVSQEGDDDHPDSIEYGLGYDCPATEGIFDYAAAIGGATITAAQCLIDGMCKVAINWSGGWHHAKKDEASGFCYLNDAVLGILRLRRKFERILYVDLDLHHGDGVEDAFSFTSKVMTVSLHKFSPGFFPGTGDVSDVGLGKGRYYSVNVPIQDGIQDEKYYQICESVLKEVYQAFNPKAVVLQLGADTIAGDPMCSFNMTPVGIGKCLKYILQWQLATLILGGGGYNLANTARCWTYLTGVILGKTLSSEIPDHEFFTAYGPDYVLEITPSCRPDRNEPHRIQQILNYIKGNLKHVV
Method in brief: as §1

HDAC6 = target: T2, HDAC6 (Homo sapiens, UniProt Q9UBN7); assay: HDAC enzyme activity assay, HDAC6; assay type: biochemical
T2 sequence (Q9UBN7 1-1215): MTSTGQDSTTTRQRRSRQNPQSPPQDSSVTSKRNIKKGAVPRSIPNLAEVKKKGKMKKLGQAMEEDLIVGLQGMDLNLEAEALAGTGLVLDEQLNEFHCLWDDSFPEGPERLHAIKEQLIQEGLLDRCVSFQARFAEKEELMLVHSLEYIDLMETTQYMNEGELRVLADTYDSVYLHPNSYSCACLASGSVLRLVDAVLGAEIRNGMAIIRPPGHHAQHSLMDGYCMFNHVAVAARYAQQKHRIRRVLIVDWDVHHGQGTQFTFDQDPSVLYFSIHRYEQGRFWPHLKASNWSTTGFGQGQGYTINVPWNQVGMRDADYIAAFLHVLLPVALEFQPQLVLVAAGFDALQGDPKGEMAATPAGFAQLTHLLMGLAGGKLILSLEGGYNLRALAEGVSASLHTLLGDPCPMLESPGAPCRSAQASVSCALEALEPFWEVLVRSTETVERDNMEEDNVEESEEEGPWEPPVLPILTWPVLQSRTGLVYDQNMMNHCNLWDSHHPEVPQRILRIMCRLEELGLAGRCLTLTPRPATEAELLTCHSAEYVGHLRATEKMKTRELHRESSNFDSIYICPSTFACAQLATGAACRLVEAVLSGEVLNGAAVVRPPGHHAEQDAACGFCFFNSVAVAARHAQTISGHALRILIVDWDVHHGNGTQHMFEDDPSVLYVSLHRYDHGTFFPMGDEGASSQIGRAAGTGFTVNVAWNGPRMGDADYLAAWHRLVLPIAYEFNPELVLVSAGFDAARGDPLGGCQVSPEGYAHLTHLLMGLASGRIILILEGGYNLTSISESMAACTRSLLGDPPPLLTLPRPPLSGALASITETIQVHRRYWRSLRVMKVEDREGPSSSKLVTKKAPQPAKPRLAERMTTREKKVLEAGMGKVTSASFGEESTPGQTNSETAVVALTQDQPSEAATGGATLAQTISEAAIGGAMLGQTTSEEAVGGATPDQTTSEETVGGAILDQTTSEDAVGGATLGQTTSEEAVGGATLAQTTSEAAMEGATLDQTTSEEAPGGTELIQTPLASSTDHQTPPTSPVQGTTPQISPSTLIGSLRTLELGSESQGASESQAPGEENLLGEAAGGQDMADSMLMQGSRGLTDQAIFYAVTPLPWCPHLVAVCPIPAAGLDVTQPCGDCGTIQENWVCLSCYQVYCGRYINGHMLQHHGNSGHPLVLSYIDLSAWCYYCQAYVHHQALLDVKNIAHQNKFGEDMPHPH

CEM cells = assay: MTT cytotoxicity assay in CEM cells; assay type: cell-based; settings: read-out: CEM- IC50, 48 h, Mean±SD, n=3
Method in brief: as §2

[4] = read-out: HDAC4 IC50, Means ±SD, n=3
[5] = read-out: HDAC1 IC50, Means ±SD, n=3
[6] = read-out: HDAC8 IC50, Means ±SD, n=3
[7] = read-out: HDAC6 IC50, Means ±SD, n=3

Structure (SMILES)	IC50 (HDAC4; [4]) [µM]	IC50 (HDAC1; [5]) [µM]	HDAC-8 relative enzyme activity (HDAC8) [%]	IC50 (HDAC8; [6]) [µM]	IC50 (HDAC6; [7]) [µM]	IC50 (HDAC4) [µM]	IC50 (HDAC1) [µM]	IC50 (HDAC8) [µM]	IC50 (HDAC6) [µM]	IC50 [1] [µM]	IC50 [2] [µM]	IC50 [3] [µM]	IC50 (K562 cells; MTT, 48 h, Mean±SD, n=3) [µM]	IC50 (CEM cells) [µM]	IC50 (K562 cells; Homo sapiens, K562, 48 h) [µM]
O=C1C[C@@H]2/C(=C(O)\C=C\c3ccccc3)C(=O)C=C[C@@H]2O1 [(+)-Cryptocaryone]	–	–	–	–	–	–	–	–	–	1.6	0.04	0.32	–	–	–
O=C(CN1C(=O)SC(=Cc2ccc(Br)cc2)C1=O)Nc1ccc(Cl)cc1C(F)(F)F [Compound G1, 2-[5-(4-Bromobenzylidene)-2,4-dioxo-thiazolidin-3-yl]-N-(4-chloro-2-trifluromethylphenyl) acetamide]	> 50	> 50	< 50	20 ± 3	16 ± 2	–	–	–	–	–	–	–	24 ± 0.58	25.1 ± 1.84	–

Further lines, with some results ahead:

IC50 (HDAC4; [4]) [µM]	IC50 (HDAC1; [5]) [µM]	HDAC-8 relative enzyme activity (HDAC8) [%]	IC50 (HDAC8; [6]) [µM]	IC50 (HDAC6; [7]) [µM]	IC50 (HDAC4) [µM]	IC50 (HDAC1) [µM]	IC50 (HDAC8) [µM]	IC50 (HDAC6) [µM]	Structure (SMILES)	IC50 [1] [µM]	IC50 [2] [µM]	IC50 [3] [µM]	IC50 (K562 cells; MTT, 48 h, Mean±SD, n=3) [µM]	IC50 (CEM cells) [µM]	IC50 (K562 cells; Homo sapiens, K562, 48 h) [µM]
> 50	> 50	< 50	16 ± 2	17 ± 2	–	–	–	–	Cc1ccc(C=C2SC(=O)N(CC(=O)Nc3ccc(Cl)cc3C(F)(F)F)C2=O)cc1C [Compound G3, N-(4-Chloro-2-trifluoromethylphenyl)-2-[5-(3,4-dimethylbenzylidene)-2,4-dioxothiazolidin-3-yl] acetamide]	–	–	–	26.4 ± 3.07	25.9 ± 2.95	–
–	–	< 50	–	–	> 50	31 ± 1.1	18 ± 2	14 ± 3	Cc1ccc(C=C2SC(=O)N(CC(=O)Nc3ccc(Cl)cc3C(F)(F)F)C2=O)cc1 [Compound G11, N-(4-Chloro-2-trifluoromethylphenyl)-2-[5-(4-methylbenzylidene)-2,4-dioxothiazolidin-3-yl]acetamide]	–	–	–	–	–	34.6 ± 3.57
–	–	< 50	–	–	> 50	> 50	11 ± 1	42	O=C(CN1C(=O)SC(=Cc2ccccc2)C1=O)Nc1ccc(Cl)cc1C(F)(F)F [Compound G13, 2-[5-Benzylidene-2,4-dioxothiazolidin-3-yl]-N-(4-chloro-2-trifluoromethylphenyl)acetamide]	–	–	–	–	–	41.7 ± 3.9

— article PMC9398548 (European journal of pharmaceutical sciences : official …, 2020)
